Source: PubChem BioAssay (Johns Hopkins Ion Channel Center)
TRPC6 inhibitor – mouse TRPC6 channel inhibition; Q61143; HEK293-TRPC6, membrane potential dye, ACh-evoked depolarization; stronger effect = lower value; B-score at 10 µM; 310,000 tested, 1.1% active; AID 2553;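 active means B-score under library mean minus 3 SD, initial fluorescence not abnormally high, positive integrated signal ratio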;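 further: B-score derived from integrated fluorescence ratio over the kinetic read; more negative B-score means stronger inhibition of depolarization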
TRPC4 block – TRPC4 (mouse) channel inhibition. Q9QUQ5. HEK293 TRPC4beta/mu-opioid, DAMGO-evoked Fluo4 calcium flux; stronger effect = lower value. B-score at 10 µM. 300,000 tested, 0.39% active. AID 2247;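 active means B-score over 3 SD under the library average, no early fluorescence shift, positive overall ratio signal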
Target sequence (Q9QUQ5 whole entry, looked up): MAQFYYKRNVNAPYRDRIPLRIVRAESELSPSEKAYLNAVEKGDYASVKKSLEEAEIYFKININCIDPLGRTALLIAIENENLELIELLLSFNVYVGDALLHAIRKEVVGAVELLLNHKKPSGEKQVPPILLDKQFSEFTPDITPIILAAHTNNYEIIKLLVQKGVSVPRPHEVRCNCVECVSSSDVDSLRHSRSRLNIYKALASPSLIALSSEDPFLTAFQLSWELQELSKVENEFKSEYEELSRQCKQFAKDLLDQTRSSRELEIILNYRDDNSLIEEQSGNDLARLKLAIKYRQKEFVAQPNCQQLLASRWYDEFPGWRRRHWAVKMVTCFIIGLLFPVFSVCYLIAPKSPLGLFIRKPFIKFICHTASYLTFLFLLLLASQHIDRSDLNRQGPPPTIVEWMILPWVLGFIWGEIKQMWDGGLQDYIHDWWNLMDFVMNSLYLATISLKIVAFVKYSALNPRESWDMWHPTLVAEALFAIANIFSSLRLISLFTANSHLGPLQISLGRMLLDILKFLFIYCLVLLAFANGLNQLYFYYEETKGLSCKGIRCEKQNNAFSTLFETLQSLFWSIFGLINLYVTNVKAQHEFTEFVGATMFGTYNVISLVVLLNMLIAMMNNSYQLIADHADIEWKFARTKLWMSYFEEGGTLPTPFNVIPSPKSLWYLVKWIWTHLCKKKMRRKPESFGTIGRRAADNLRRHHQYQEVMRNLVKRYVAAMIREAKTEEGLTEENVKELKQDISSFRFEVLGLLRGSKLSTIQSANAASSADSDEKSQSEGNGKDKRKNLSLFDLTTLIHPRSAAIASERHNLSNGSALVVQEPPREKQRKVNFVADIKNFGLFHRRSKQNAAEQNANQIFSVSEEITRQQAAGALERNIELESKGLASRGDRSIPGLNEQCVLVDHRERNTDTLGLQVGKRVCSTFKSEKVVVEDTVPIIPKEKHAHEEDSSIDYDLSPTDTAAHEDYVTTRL
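Assay system – HEK293 line stably carrying TRPC4beta and mu-opioid receptor · Doses – single dose · Detection – Fluo4 calcium-dye fluorescence, kinetic read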
TRPC6 activator – activators of mouse TRPC6 channel; Q61143; HEK293-TRPC6 membrane potential dye fluorescence; stronger effect = higher value; B-score at 10 µM; 310,000 tested, 0.13% active; AID 2550;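 active means B-score of the integrated fluorescence ratio above library mean plus 3 SD, and starting fluorescence ratio within library mean plus 5 SD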;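 further: higher score means more depolarization so channel activation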
TRPC4 PAM – allosterically enhances the mouse TRPC4 cation channel; Q9QUQ5; HEK293 TRPC4beta/mu-opioid, DAMGO EC20, Fluo-4 Ca2+ flux; stronger effect = higher value; B-score at 10 µM; 310,000 tested, 0.42% active;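 active means B-score of calcium response area above 5 SD of library B-scores, with initial fluorescence ratio within 5 SD of library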
TRPC4 agonist – opens the mouse TRPC4 cation channel; 310,000 tested, 0.49% active; Q9QUQ5; B-score at 10 µM; HEK293 TRPC4beta/mu-opioid, Fluo4 calcium fluorescence; stronger effect = higher value; AID 2237;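 active means B-score above 5 SD of library B-scores, and initial fluorescence ratio not above library mean plus 5 SD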;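 further: positive B-score marks a calcium rise read as TRPC4 activation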
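Technique: kinetic Fluo4 calcium fluorescence; Test system: TRPC4beta and mu-opioid receptor HEK293 stable cells; Measure: B-scored integrated calcium fluorescence ratio; Benchmarks: low control buffer alone, high control maximal DAMGO; Schedule: 45 min room-temperature Fluo4 loading, 110 s read.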
TRPC4 sel inh 2 – mouse TRPC4 off-target activity of TRPC6 inhibitors, second screen. shares compounds with TRPC6 inhibitor. HEK293 TRPC4/MOR, membrane potential dye fluorescence; channel activated by saturating DAMGO dose. inhibition, % at 10 µM. 920 tested, 42% active. AID 2776;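 active means compounds whose fluorescence signal differed from control wells by over 3 SD, either direction, in both duplicate plates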
TRPC4 spec – mouse TRPC4 off-target activity of TRPC6 inhibitors. shares compounds with TRPC6 inhibitor. HEK293 TRPC4/mu-opioid, membrane potential fluorescence. activity change, negative = inhibition, % at 10 µM. 920 tested, 61% active;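 active means rise or fall in signal beyond 3 SD of buffer-only wells in both replicate plates, either sign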;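 further: integrated kinetic ratio of fluorescence range over baseline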
HEK293 MPD ctr 2-1 – second check of TRPC6 inhibitor effects in parental HEK293 cells. 920 tested, 31% active. shares compounds with TRPC6 inhibitor. signal change vs control, % at 10 µM. parental HEK293 membrane potential dye fluorescence; maximal acetylcholine challenge after compound addition;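 active means membrane potential signal moving either way by over 3 SD of the maximum-effect control, in both duplicate plates, meaning non-specific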
HEK293 MPD ctr-1 – counter-screen for TRPC6 inhibitors: effect in parental HEK293 cells. shares compounds with TRPC6 inhibitor. parental HEK293 membrane potential dye fluorescence. membrane potential signal change, % at 10 µM. 920 tested, 60% active;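 active means membrane potential signal shifting up or down by more than 3 SD of buffer-only wells, on both duplicate plates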
HEK293 MPD ctr-2 – checks TRPC6 modulator effects in parental HEK293 cells | shares compounds with TRPC6 inhibitor | membrane potential dye fluorescence | membrane potential signal change, % at 10 µM | 2,400 tested, 51% active | AID 488924;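 active means membrane potential signal moves up or down beyond 5 SD from buffer-only wells, on both duplicate plates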
HEK293 MPD ctr 2-2 – parental HEK293 nonspecific activity of TRPC6 modulators, second screen | membrane potential dye fluorescence; after compound, maximal acetylcholine stimulation | 2,400 tested, 14% active | shares compounds with TRPC6 inhibitor | inhibition, % at 10 µM;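 active means membrane potential signal drops by more than 5 SD from the mean control signal, in both duplicate plates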
TRPC4/MOR mod – tests whether TRPC6 modulators also affect mouse TRPC4; shares compounds with TRPC6 inhibitor; HEK293 TRPC4/mu-opioid, membrane potential fluorescence; percent change from control (negative = decrease, positive = increase), % at 10 µM; 2,400 tested, 69% active; AID 488927;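 active means membrane potential signal moved up or down beyond 5 SD of buffer control wells, in both duplicate plates, actives on both sides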
TRPC4/MOR inh 2 – second selectivity test of TRPC6 modulators against mouse TRPC4; shares compounds with TRPC6 inhibitor; HEK293 TRPC4/mu-opioid, membrane potential dye fluorescence; stimulated with maximal-effect DAMGO; inhibition, % at 10 µM; 2,400 tested, 55% active;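 active means drop in membrane potential signal beyond 5 SD of the control wells in both duplicate plates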;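 further: TRPC4 counter screen for TRPC6 hits run under conditions tuned for TRPC6 not TRPC4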
TRPC6 inh conf – confirmation of mouse TRPC6 inhibitors; 3,300 tested, 43% active; inhibition, % at 10 µM; AID 488960; shares compounds with TRPC6 inhibitor; HEK293-TRPC6, membrane potential dye, ACh-evoked depolarization;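 active means fluorescence ratio falls more than 5 SD below the full-stimulation control mean, in both duplicate runs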;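 further: integrated fluorescence ratio of peak minus minimum over baseline after agonist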
TRPC6 act confirm – mouse TRPC6 activator confirmation; shares compounds with TRPC6 inhibitor; HEK293-TRPC6 membrane potential dye fluorescence, FDSS; activation, % at 10 µM; 2,800 tested, 11% active; AID 488961;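 active means ratio signal rise beyond 5 SD above unstimulated control wells' mean, seen in both duplicate runs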
Of the large screens only hits and unclear results are named; the others gave an inactive call (follow-up assays come after a bar, where shown). In the library only some 2.3% were active in any assay of this set; here they are far more common.

O=C(Nc1ccc2c(c1)OCCO2)c1ccc(NC(=O)C2CCCO2)cc1 (stereo unspecified)	TRPC6 inhibitor -5.21 | HEK293 MPD ctr-2 inactive | HEK293 MPD ctr 2-2 inactive | TRPC4/MOR mod inactive | TRPC4/MOR inh 2 inactive | TRPC6 inh conf inactive | TRPC6 act confirm inactive
Cc1ccc(-n2cc(CN3CCN(Cc4nccn4C)CC3)c(-c3ccc(F)cc3)n2)cc1	none
O=C(CC1C(=O)NCCN1C(=O)Nc1ccc(C(F)(F)F)cc1)Nc1ccc(F)cc1 (stereo unspecified)	TRPC6 inhibitor -5 | HEK293 MPD ctr-2 -106% | HEK293 MPD ctr 2-2 inactive | TRPC4/MOR mod -18% | TRPC4/MOR inh 2 45% | TRPC6 inh conf inactive | TRPC6 act confirm inactive
CCn1cc(CN2CCC(n3nccc3NC(=O)Cc3ccccc3)CC2)cn1	none
CCOc1ccc(CCNC(=O)c2sc3nc4n(c(=O)c3c2C)CCC4)cc1	none
CCn1c(SCC(=O)N2CCCCC2C)nc2c1c(=O)n(C)c(=O)n2C (stereo unspecified)	none
CCOC(=O)N1CCC(N(CCOC)C(=O)Nc2ccc(CC)cc2)CC1	none
Cc1cc(N2C(=O)NC(=O)CC2C)c(C)cc1C(C)C (stereo unspecified)	TRPC6 inhibitor -5.1 | HEK293 MPD ctr-2 inactive | HEK293 MPD ctr 2-2 inactive | TRPC4/MOR mod inactive | TRPC4/MOR inh 2 inactive | TRPC6 inh conf inactive | TRPC6 act confirm inactive
CN(C)CCCn1c2c(c(SCC(=O)Nc3cccc4ccccc34)nc1=O)CCCC2	TRPC6 inhibitor -5.3 | HEK293 MPD ctr-2 inactive | HEK293 MPD ctr 2-2 inactive | TRPC4/MOR mod inactive | TRPC4/MOR inh 2 46% | TRPC6 inh conf inactive | TRPC6 act confirm inactive
CC(C)N1CCC2(CC1)N=C(c1ccc3c(c1)OCO3)CC(c1cc(Cl)ccc1O)N2 (stereo unspecified)	TRPC6 inhibitor -7.1 | TRPC4 sel inh 2 34% | TRPC4 spec inactive | HEK293 MPD ctr 2-1 inactive | HEK293 MPD ctr-1 inactive | TRPC6 inh conf inactive | TRPC6 act confirm inactive
N#C/C(C(=O)Nc1ccc(Cl)cc1)=C(/S)Nc1ccccc1	none
CN1CCN(c2ccc(NC(=O)c3ccc(Cl)cc3Cl)cc2)CC1	TRPC6 inhibitor -5.9 | HEK293 MPD ctr-2 inactive | HEK293 MPD ctr 2-2 inactive | TRPC4/MOR mod inactive | TRPC4/MOR inh 2 inactive | TRPC6 inh conf inactive | TRPC6 act confirm inactive
N#Cc1nc(/C=C/c2ccccc2)oc1NCCCN1CCOCC1	TRPC6 inhibitor -7.12 | TRPC4 sel inh 2 inactive | TRPC4 spec inactive | HEK293 MPD ctr 2-1 inactive | HEK293 MPD ctr-1 inactive | TRPC6 inh conf inactive | TRPC6 act confirm inactive
